# Starred links: 1 amine or outer side, 2 acyl side, 3 side chain; linkers in the order of their positions; H or OH if unused. Non-standard residues stand in square brackets, D forms with d. Residues, ends and D or L forms follow the SMILES beside them. *: point of attachment. X1 = CC(C)C[C@H](C(=O)[*:2])[C@H](O)C[C@H]1CCCN1[*:1]; CO = O=C([*:1])[*:2]; NHBn = c1ccc(CN*)cc1
# What was measured:
# [1] = biological target: Protease (Human T-cell leukemia virus type I, UniProt Q82134, C109A/C90A/L40I); assay: (§1) Inhibition of HTLV-1 protease L40I/C90A/C109A mutant using dodecapeptide as substrate by HPLC analysis
# Procedure, shortened: (§2)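 Synthetic mutant HTLV-1 protease at 5.6 nM, with a dodecapeptide substrate, in 0.5 M sodium acetate pH 5.6 containing 10% glycerol, 10 mM DTT and 4 M NaCl. Loss of substrate during incubation followed by reversed-phase HPLC (C18, 10–40% CH3CN gradient over 30 min in 0.1% TFA). IC50 from a sigmoidal dose–response curve; assay run three times.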
# [2] = biological target: Protease (Human T-cell leukemia virus type I, UniProt Q82134, L40I/C90A/C109A); assay: as §1; procedure, shortened: as §2
# Sequence of Protease (Human T-cell leukemia virus type I, UniProt Q82134, L40I/C90A/C109A) (Q82134 entry or part of it L40I/C90A/C109A): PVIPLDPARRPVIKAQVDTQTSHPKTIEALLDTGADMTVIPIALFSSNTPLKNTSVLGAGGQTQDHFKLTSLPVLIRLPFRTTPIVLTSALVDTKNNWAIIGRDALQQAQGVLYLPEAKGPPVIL
# Sequence of Protease (Human T-cell leukemia virus type I, UniProt Q82134, C109A/C90A/L40I) (Q82134 entry or part of it C109A/C90A/L40I): as the sequence (Q82134 entry or part of it L40I/C90A/C109A) above
Compound,IC50 [1] [µM],IC50 [2]
CCCC(CCC)C(=O)N1CCC[C@@H]1C[C@@H](O)[C@H](CC(C)C)C(=O)N[C@@H](C(=O)N[C@@H](C(=O)N1CCC[C@@H]1C(=O)N1CCC[C@@H]1C(N)=O)C(C)C)[C@H](C)CC,420,
CC[C@@H](C)[C@@H](NC(=O)[C@@H](CC(C)C)[C@H](O)C[C@H]1CCCN1C(=O)[C@H](NC(C)=O)[C@H](C)CC)C(=O)N[C@@H](C(=O)N1CCC[C@@H]1C(=O)N1CCC[C@@H]1C(N)=O)C(C)C (Ac-[dI][X1][dI][dV][dP][dP]-NH2),110,
CC[C@@H](C)[C@@H](NC(=O)[C@@H](CC(C)C)[C@H](O)C[C@H]1CCCN1)C(=O)N[C@@H](C(=O)N1CCC[C@@H]1C(=O)N1CCC[C@@H]1C(N)=O)C(C)C,,Not Active
CC[C@@H](C)[C@@H](NC(=O)[C@@H](CC(C)C)[C@H](O)C[C@H]1CCCN1C(=O)NCc1ccccc1)C(=O)N[C@@H](C(=O)N1CCC[C@@H]1C(=O)N1CCC[C@@H]1C(N)=O)C(C)C ({NHBn-CO}-[X1][dI][dV][dP][dP]-NH2),160,
CC[C@@H](C)[C@@H](NC(=O)[C@@H](CC(C)C)[C@H](O)C[C@H]1CCCN1C(=O)C(C)(C)C)C(=O)N[C@@H](C(=O)N1CCC[C@@H]1C(=O)N1CCC[C@@H]1C(N)=O)C(C)C,1000,
CC[C@@H](C)[C@@H](NC(=O)[C@@H](CC(C)C)[C@H](O)C[C@H]1CCCN1C(=O)/C=C/c1ccccc1)C(=O)N[C@@H](C(=O)N1CCC[C@@H]1C(=O)N1CCC[C@@H]1C(N)=O)C(C)C,290,
CC[C@@H](C)[C@@H](NC(=O)[C@@H](CC(C)C)[C@H](O)C[C@H]1CCCN1C(=O)[C@H](NC(=O)[C@H](N)CCC(N)=O)[C@H](C)CC)C(=O)N[C@@H](C(=O)N1CCC[C@@H]1C(=O)N1CCC[C@@H]1C(N)=O)C(C)C,2000,
CC[C@@H](C)[C@@H](NC(=O)[C@@H](CC(C)C)[C@H](O)C[C@H]1CCCN1C(=O)CCC(C)C)C(=O)N[C@@H](C(=O)N1CCC[C@@H]1C(=O)N1CCC[C@@H]1C(N)=O)C(C)C,520,
CC[C@@H](C)[C@@H](N)C(=O)N1CCC[C@@H]1C[C@@H](O)[C@H](CC(C)C)C(=O)N[C@@H](C(=O)N[C@@H](C(=O)N1CCC[C@@H]1C(=O)N1CCC[C@@H]1C(N)=O)C(C)C)[C@H](C)CC,1500,
CC[C@@H](C)[C@@H](NC(=O)[C@@H](CC(C)C)[C@H](O)C[C@H]1CCCN1C(=O)c1ccccc1)C(=O)N[C@@H](C(=O)N1CCC[C@@H]1C(=O)N1CCC[C@@H]1C(N)=O)C(C)C,1100,
CC[C@@H](C)[C@@H](NC(=O)[C@@H](CC(C)C)[C@H](O)C[C@H]1CCCN1C(=O)OCc1ccccc1)C(=O)N[C@@H](C(=O)N1CCC[C@@H]1C(=O)N1CCC[C@@H]1C(N)=O)C(C)C,380,
CC[C@@H](C)[C@@H](NC(=O)[C@@H](CC(C)C)[C@H](O)C[C@H]1CCCN1C(=O)CCc1ccccc1)C(=O)N[C@@H](C(=O)N1CCC[C@@H]1C(=O)N1CCC[C@@H]1C(N)=O)C(C)C,160,

# From ChEMBL document CHEMBL3232830, “Effect of prime-site sequence of retro-inverso-modified HTLV-1 protease inhibitor” (Bioorg Med Chem, 2014)
